Data taken from ChEMBL document CHEMBL1157912, “Impact of nature and length of linker incorporated in agonists on toll-like receptor 9-mediated immune responses” (J Med Chem, 2010).
Activity calls are given as the source filed them. The calls are words filed in the database; no cut-off is given here.

How the values were obtained:
[1] = molecular target: T1, Toll-like receptor 9 (Homo sapiens) (UniProt Q9NR96); test: Induction of TLR9-mediated immune stimulation in human PBMC assessed as IL1Ralpha production at 2 ug/ml after 24 hrs by luminex multiplex assay (RVb = 0.12 +/- 0.03 ng/ml)
T1 sequence (whole entry): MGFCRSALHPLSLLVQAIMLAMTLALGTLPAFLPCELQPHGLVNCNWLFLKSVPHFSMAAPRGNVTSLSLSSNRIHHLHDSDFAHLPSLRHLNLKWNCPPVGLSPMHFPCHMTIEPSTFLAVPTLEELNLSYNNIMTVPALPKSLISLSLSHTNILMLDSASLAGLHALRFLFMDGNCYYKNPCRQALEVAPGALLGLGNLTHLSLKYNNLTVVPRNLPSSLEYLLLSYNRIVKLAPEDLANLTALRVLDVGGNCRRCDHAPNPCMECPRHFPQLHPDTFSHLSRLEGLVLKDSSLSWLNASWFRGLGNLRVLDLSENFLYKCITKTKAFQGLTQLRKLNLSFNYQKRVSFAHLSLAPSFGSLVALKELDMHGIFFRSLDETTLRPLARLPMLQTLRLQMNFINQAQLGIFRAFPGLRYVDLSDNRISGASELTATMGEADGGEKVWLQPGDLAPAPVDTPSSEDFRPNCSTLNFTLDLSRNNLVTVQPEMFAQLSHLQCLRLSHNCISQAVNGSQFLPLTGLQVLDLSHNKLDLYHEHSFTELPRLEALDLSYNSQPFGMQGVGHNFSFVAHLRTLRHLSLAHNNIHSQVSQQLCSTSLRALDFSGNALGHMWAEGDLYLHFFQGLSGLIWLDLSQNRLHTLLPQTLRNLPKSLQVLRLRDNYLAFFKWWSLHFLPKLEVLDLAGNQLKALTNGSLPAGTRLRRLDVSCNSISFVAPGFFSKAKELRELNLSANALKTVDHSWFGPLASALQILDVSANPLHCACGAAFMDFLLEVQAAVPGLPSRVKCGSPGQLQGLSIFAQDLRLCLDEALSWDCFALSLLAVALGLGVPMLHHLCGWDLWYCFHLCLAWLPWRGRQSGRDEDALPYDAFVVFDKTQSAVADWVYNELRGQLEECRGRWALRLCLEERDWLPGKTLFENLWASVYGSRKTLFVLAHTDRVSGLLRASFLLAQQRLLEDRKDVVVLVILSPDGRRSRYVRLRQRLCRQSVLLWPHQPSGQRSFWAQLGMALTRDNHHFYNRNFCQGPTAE

[2] = molecular target: T1, Toll-like receptor 9 (Homo sapiens); test: Induction of TLR9-mediated immune stimulation in human PBMC assessed as IL1Ralpha production at 10 ug/ml after 24 hrs by luminex multiplex assay (RVb = 0.12 +/- 0.03 ng/ml)
[3] = molecular target: T1, Toll-like receptor 9 (Homo sapiens); test: Induction of TLR9-mediated immune stimulation in human PBMC assessed as IL2R production at 2 ug/ml after 24 hrs by luminex multiplex assay (RVb = 0.02 +/- 0.01 ng/ml)
[4] = molecular target: T1, Toll-like receptor 9 (Homo sapiens); test: Induction of TLR9-mediated immune stimulation in human PBMC assessed as IL12 production at 10 ug/ml after 24 hrs by luminex multiplex assay (RVb = 0.00 ng/ml)
[5] = molecular target: T1, Toll-like receptor 9 (Homo sapiens); test: Induction of TLR9-mediated immune stimulation in human PBMC assessed as MIP1alpha production at 2 ug/ml after 24 hrs by luminex multiplex assay (RVb = 0.01 ng/ml)
[6] = molecular target: T1, Toll-like receptor 9 (Homo sapiens); test: Induction of TLR9-mediated immune stimulation in human PBMC assessed as IP10 production at 2 ug/ml after 24 hrs by luminex multiplex assay (RVb = 0.00 ng/ml)
[7] = molecular target: T1, Toll-like receptor 9 (Homo sapiens); test: Induction of TLR9-mediated immune stimulation in human PBMC assessed as IP10 production at 10 ug/ml after 24 hrs by luminex multiplex assay (RVb = 0.00 ng/ml)
[8] = molecular target: T1, Toll-like receptor 9 (Homo sapiens); test: Induction of TLR9-mediated immune stimulation in human PBMC assessed as RANTES production at 10 ug/ml after 24 hrs by luminex multiplex assay (RVb = 0.05 +/- 0.04 ng/ml)
[9] = molecular target: T1, Toll-like receptor 9 (Homo sapiens); test: Induction of TLR9-mediated immune stimulation in human PBMC assessed as MCP1 production at 10 ug/ml after 24 hrs by luminex multiplex assay (RVb = 0.08 +/- 0.02 ng/ml)
[10] = molecular target: T1, Toll-like receptor 9 (Homo sapiens); test: Induction of TLR9-mediated human B cell proliferation assessed as [3H]thymidine uptake after 56 hrs by scintillation counting
How it was run: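 B cells were purified from human PBMCs (healthy volunteers), about 1 × 10⁵ cells, and stimulated with various agonist concentrations for 56 h. Cells were then pulsed with 0.75 μCi [³H]-thymidine and harvested 16 h later. Incorporation was counted by scintillation and reported as cpm.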

Mus musculus = test: Immunostimulatory activity in C57BL/6 mouse assessed as increase in serum IL12 level at 1 mg/kg, sc after 2 hrs by ELISA; assay type: functional, organism-based; design: dose 1 mg/kg
How it was run: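 Female C57BL/6 mice (n=3) received a single subcutaneous agonist dose of 1 mg/kg. Blood was taken by retro-orbital bleeding 2 h later, and serum IL-12 was measured by sandwich ELISA. Values are the mean of three mice ± SD.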

Compound | Activity [1] | Activity [2] | Activity [3] | Activity [4] | Activity [5] | Activity [6] | Activity [7] | Activity [8] | Activity [9] | Activity [10] | Activity (Mus musculus)
Cc1cn([C@H]2C[C@H](OCCOCCOCCOCCOCCOCCOP(=O)(S)O[C@H]3C[C@H](n4cc(C)c(=O)[nH]c4=O)O[C@@H]3COP(=O)(S)O[C@H]3[C@@H](O)[C@H](n4ccc(N)nc4=O)O[C@@H]3COP(=O)(S)O[C@H]3C[C@H](n4cc(C)c(=O)[nH]c4=O)O[C@@H]3COP(=O)(S)O[C@H]3C[C@H](n4cc(C)c(=O)[nH]c4=O)O[C@@H]3COP(=O)(S)O[C@H]3C[C@H](n4ccc5c(=O)[nH]c(N)nc54)O[C@@H]3COP(=O)(S)O[C@H]3[C@@H](O)[C@H](n4ccc(N)nc4=O)O[C@@H]3COP(=O)(S)O[C@H]3C[C@H](n4cc(C)c(=O)[nH]c4=O)O[C@@H]3COP(=O)(S)O[C@H]3[C@@H](O)[C@H](n4cnc5c(=O)[nH]c(N)nc54)O[C@@H]3COP(=O)(S)O[C@H]3C[C@H](n4cc(C)c(=O)[nH]c4=O)O[C@@H]3COP(=O)(S)O[C@H]3[C@@H](O)[C@H](n4ccc(N)nc4=O)O[C@@H]3COP(=O)(S)O[C@H]3C[C@H](n4cc(C)c(=O)[nH]c4=O)O[C@@H]3CO)[C@@H](COP(=O)(S)O[C@H]3[C@@H](O)[C@H](n4ccc(N)nc4=O)O[C@@H]3COP(=O)(S)O[C@H]3C[C@H](n4cc(C)c(=O)[nH]c4=O)O[C@@H]3COP(=O)(S)O[C@H]3C[C@H](n4cc(C)c(=O)[nH]c4=O)O[C@@H]3COP(=O)(S)O[C@H]3C[C@H](n4ccc5c(=O)[nH]c(N)nc54)O[C@@H]3COP(=O)(S)O[C@H]3[C@@H](O)[C@H](n4ccc(N)nc4=O)O[C@@H]3COP(=O)(S)O[C@H]3C[C@H](n4cc(C)c(=O)[nH]c4=O)O[C@@H]3COP(=O)(S)O[C@H]3[C@@H](O)[C@H](n4cnc5c(=O)[nH]c(N)nc54)O[C@@H]3COP(=O)(S)O[C@H]3C[C@H](n4cc(C)c(=O)[nH]c4=O)O[C@@H]3COP(=O)(S)O[C@H]3[C@@H](O)[C@H](n4ccc(N)nc4=O)O[C@@H]3COP(=O)(S)O[C@H]3C[C@H](n4cc(C)c(=O)[nH]c4=O)O[C@@H]3CO)O2)c(=O)[nH]c1=O (stereo partly drawn) | 10.7 ng/mL | 83.9 ng/mL | 0.11 ng/mL | 0.19 ng/mL | 0.05 ng/mL | 0.03 ng/mL | 0.04 ng/mL | 1.32 ng/mL | 3.31 ng/mL | Dose-dependent effect | inactive
Cc1cn([C@H]2C[C@H](OCCOCCOCCOCCOP(=O)(S)O[C@H]3C[C@H](n4cc(C)c(=O)[nH]c4=O)O[C@@H]3COP(=O)(S)O[C@H]3[C@@H](O)[C@H](n4ccc(N)nc4=O)O[C@@H]3COP(=O)(S)O[C@H]3C[C@H](n4cc(C)c(=O)[nH]c4=O)O[C@@H]3COP(=O)(S)O[C@H]3C[C@H](n4cc(C)c(=O)[nH]c4=O)O[C@@H]3COP(=O)(S)O[C@H]3C[C@H](n4ccc5c(=O)[nH]c(N)nc54)O[C@@H]3COP(=O)(S)O[C@H]3[C@@H](O)[C@H](n4ccc(N)nc4=O)O[C@@H]3COP(=O)(S)O[C@H]3C[C@H](n4cc(C)c(=O)[nH]c4=O)O[C@@H]3COP(=O)(S)O[C@H]3[C@@H](O)[C@H](n4cnc5c(=O)[nH]c(N)nc54)O[C@@H]3COP(=O)(S)O[C@H]3C[C@H](n4cc(C)c(=O)[nH]c4=O)O[C@@H]3COP(=O)(S)O[C@H]3[C@@H](O)[C@H](n4ccc(N)nc4=O)O[C@@H]3COP(=O)(S)O[C@H]3C[C@H](n4cc(C)c(=O)[nH]c4=O)O[C@@H]3CO)[C@@H](COP(=O)(S)O[C@H]3[C@@H](O)[C@H](n4ccc(N)nc4=O)O[C@@H]3COP(=O)(S)O[C@H]3C[C@H](n4cc(C)c(=O)[nH]c4=O)O[C@@H]3COP(=O)(S)O[C@H]3C[C@H](n4cc(C)c(=O)[nH]c4=O)O[C@@H]3COP(=O)(S)O[C@H]3C[C@H](n4ccc5c(=O)[nH]c(N)nc54)O[C@@H]3COP(=O)(S)O[C@H]3[C@@H](O)[C@H](n4ccc(N)nc4=O)O[C@@H]3COP(=O)(S)O[C@H]3C[C@H](n4cc(C)c(=O)[nH]c4=O)O[C@@H]3COP(=O)(S)O[C@H]3[C@@H](O)[C@H](n4cnc5c(=O)[nH]c(N)nc54)O[C@@H]3COP(=O)(S)O[C@H]3C[C@H](n4cc(C)c(=O)[nH]c4=O)O[C@@H]3COP(=O)(S)O[C@H]3[C@@H](O)[C@H](n4ccc(N)nc4=O)O[C@@H]3COP(=O)(S)O[C@H]3C[C@H](n4cc(C)c(=O)[nH]c4=O)O[C@@H]3CO)O2)c(=O)[nH]c1=O (stereo partly drawn) | 9.05 ng/mL | 69.9 ng/mL | 0.04 ng/mL | 0.15 ng/mL | 0.04 ng/mL | 0.02 ng/mL | 0.03 ng/mL | 1.09 ng/mL | 7.13 ng/mL | Dose-dependent effect | Active
Cc1cn([C@H]2C[C@H](OCC(O)COP(=O)(S)O[C@H]3C[C@H](n4cc(C)c(=O)[nH]c4=O)O[C@@H]3COP(=O)(S)O[C@H]3[C@@H](O)[C@H](n4ccc(N)nc4=O)O[C@@H]3COP(=O)(S)O[C@H]3C[C@H](n4cc(C)c(=O)[nH]c4=O)O[C@@H]3COP(=O)(S)O[C@H]3C[C@H](n4cc(C)c(=O)[nH]c4=O)O[C@@H]3COP(=O)(S)O[C@H]3C[C@H](n4ccc5c(=O)[nH]c(N)nc54)O[C@@H]3COP(=O)(S)O[C@H]3[C@@H](O)[C@H](n4ccc(N)nc4=O)O[C@@H]3COP(=O)(S)O[C@H]3C[C@H](n4cc(C)c(=O)[nH]c4=O)O[C@@H]3COP(=O)(S)O[C@H]3[C@@H](O)[C@H](n4cnc5c(=O)[nH]c(N)nc54)O[C@@H]3COP(=O)(S)O[C@H]3C[C@H](n4cc(C)c(=O)[nH]c4=O)O[C@@H]3COP(=O)(S)O[C@H]3[C@@H](O)[C@H](n4ccc(N)nc4=O)O[C@@H]3COP(=O)(S)O[C@H]3C[C@H](n4cc(C)c(=O)[nH]c4=O)O[C@@H]3CO)[C@@H](COP(=O)(S)O[C@H]3[C@@H](O)[C@H](n4ccc(N)nc4=O)O[C@@H]3COP(=O)(S)O[C@H]3C[C@H](n4cc(C)c(=O)[nH]c4=O)O[C@@H]3COP(=O)(S)O[C@H]3C[C@H](n4cc(C)c(=O)[nH]c4=O)O[C@@H]3COP(=O)(S)O[C@H]3C[C@H](n4ccc5c(=O)[nH]c(N)nc54)O[C@@H]3COP(=O)(S)O[C@H]3[C@@H](O)[C@H](n4ccc(N)nc4=O)O[C@@H]3COP(=O)(S)O[C@H]3C[C@H](n4cc(C)c(=O)[nH]c4=O)O[C@@H]3COP(=O)(S)O[C@H]3[C@@H](O)[C@H](n4cnc5c(=O)[nH]c(N)nc54)O[C@@H]3COP(=O)(S)O[C@H]3C[C@H](n4cc(C)c(=O)[nH]c4=O)O[C@@H]3COP(=O)(S)O[C@H]3[C@@H](O)[C@H](n4ccc(N)nc4=O)O[C@@H]3COP(=O)(S)O[C@H]3C[C@H](n4cc(C)c(=O)[nH]c4=O)O[C@@H]3CO)O2)c(=O)[nH]c1=O (stereo partly drawn) | 13 ng/mL | 81.7 ng/mL | 0.06 ng/mL | 0.17 ng/mL | 0.05 ng/mL | 0.03 ng/mL | 0.01 ng/mL | 1.67 ng/mL | 1.88 ng/mL | Dose-dependent effect | Active
